In ChEMBL document CHEMBL4732114, “Design and structural optimization of novel 2H-benzo[h]chromene derivatives that target AcrB and reverse bacterial multidrug resistance” (Eur J Med Chem, 2021):
Converted amounts (≈) assume the structure as drawn. The source made the active and inactive calls. The rule behind the calls is not given here.

Key:
[1] = test system: Escherichia coli; experiment: Antibacterial activity against multidrug-resistant Escherichia coli BW25113 harboring AcrB deletion mutant by two-fold broth dilution method; assay type: functional
Procedure, shortened: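 Two-fold broth dilution MIC against an isogenic BW25113 strain with AcrB deleted, run alongside the AcrB-expressing parent. The test was done to define sub-inhibitory levels for later checkerboard work.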

[2] = Toxicity in multidrug-resistant Escherichia coli BW25113 assessed as growth inhibition by two-fold broth dilution method
[3] = Toxicity in multidrug-resistant Escherichia coli BW25113 harboring AcrB deletion mutant assessed as growth inhibition by two-fold broth dilution method
[4] = molecular target: T1, Multidrug efflux pump subunit AcrB (Escherichia coli (strain K12)) (UniProt P31224); experiment: Inhibition of AcrB in multidrug-resistant Escherichia coli BW25113 assessed as potentiation of chloramphenicol-induced antibacterial activity by measuring chloramphenicol MIC at 8 ug/ml by checkerboard titration method (reference value: 8 ug/ml); conditions: dose 8.0 µg/ml
T1 sequence (whole entry): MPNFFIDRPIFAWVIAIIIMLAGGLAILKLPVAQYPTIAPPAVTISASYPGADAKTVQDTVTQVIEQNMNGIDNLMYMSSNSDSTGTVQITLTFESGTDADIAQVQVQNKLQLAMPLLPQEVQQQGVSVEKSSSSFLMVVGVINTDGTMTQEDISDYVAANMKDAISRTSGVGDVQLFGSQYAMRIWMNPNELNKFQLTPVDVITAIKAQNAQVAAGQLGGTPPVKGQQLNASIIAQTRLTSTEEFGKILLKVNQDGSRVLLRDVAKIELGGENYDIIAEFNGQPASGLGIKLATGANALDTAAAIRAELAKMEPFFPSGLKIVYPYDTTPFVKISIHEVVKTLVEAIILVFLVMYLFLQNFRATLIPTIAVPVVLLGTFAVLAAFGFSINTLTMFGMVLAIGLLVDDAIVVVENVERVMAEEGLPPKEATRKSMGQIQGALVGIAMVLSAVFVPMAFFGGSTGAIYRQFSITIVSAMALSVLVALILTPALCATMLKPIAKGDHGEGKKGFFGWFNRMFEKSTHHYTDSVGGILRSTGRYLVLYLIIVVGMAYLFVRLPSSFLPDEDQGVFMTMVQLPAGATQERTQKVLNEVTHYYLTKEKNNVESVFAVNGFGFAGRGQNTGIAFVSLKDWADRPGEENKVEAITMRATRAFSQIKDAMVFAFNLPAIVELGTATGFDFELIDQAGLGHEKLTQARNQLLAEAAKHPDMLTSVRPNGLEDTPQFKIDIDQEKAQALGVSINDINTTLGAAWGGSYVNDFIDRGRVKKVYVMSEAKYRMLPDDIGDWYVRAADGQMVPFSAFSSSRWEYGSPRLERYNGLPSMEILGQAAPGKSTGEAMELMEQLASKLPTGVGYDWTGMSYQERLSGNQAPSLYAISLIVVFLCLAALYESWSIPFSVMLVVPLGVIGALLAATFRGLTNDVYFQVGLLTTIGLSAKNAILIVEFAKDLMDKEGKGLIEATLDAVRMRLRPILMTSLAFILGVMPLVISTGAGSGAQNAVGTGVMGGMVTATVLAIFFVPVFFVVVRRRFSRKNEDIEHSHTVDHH

[5] = molecular target: T1, Multidrug efflux pump subunit AcrB (Escherichia coli (strain K12)); experiment: Inhibition of AcrB in multidrug-resistant Escherichia coli BW25113 assessed as potentiation of tetraphenylphosphonium-induced antibacterial activity by measuring tetraphenylphosphonium MIC at 16 ug/ml by checkerboard titration method (reference value: 1024 ug/ml); conditions: dose 16.0 µg/ml
[6] = test system: Cell membrane; experiment: Induction of inner membrane permeabilization in wild type Escherichia coli BW25113 assessed as perturbation of proton motive force at 32 ug/ml measured after 10 mins in presence of CCCP and glucose by Di0C2(3) probe based fluorescence assay; conditions: escherichia coli bw25113, 10 min, dose 32 µg/ml
Procedure, shortened: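 Cell suspensions were left untreated or exposed to 8-128 µg/mL compound for 10 min. DiOC₂(3) was then added and fluorescence followed to a plateau. Cells were re-energized with 0.5% glucose, and the rise in fluorescence was read as membrane-potential build-up. CCCP was added last to dissipate the potential.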

[7] = molecular target: T1, Multidrug efflux pump subunit AcrB (Escherichia coli (strain K12)); experiment: Inhibition of AcrB in multidrug-resistant Escherichia coli BW25113 assessed as potentiation of levofloxacin-induced antibacterial activity by measuring levofloxacin MIC at 8 ug/ml by checkerboard titration method (reference value: 0.06 ug/ml); conditions: dose 8.0 µg/ml
[8] = molecular target: T1, Multidrug efflux pump subunit AcrB (Escherichia coli (strain K12)); experiment: Inhibition of AcrB in multidrug-resistant Escherichia coli BW25113 assessed as potentiation of chloramphenicol-induced antibacterial activity by measuring chloramphenicol MIC at 32 ug/ml by checkerboard titration method (reference value: 8 ug/ml); conditions: dose 32.0 µg/ml
[9] = molecular target: T1, Multidrug efflux pump subunit AcrB (Escherichia coli (strain K12)); conditions: Escherichia coli BW25113; dose 128.0 µg/ml
[10] = molecular target: T1, Multidrug efflux pump subunit AcrB (Escherichia coli (strain K12)); experiment: Inhibition of AcrB in multidrug-resistant Escherichia coli BW25113 assessed as potentiation of erythromycin-induced antibacterial activity by measuring erythromycin MIC at 32 ug/ml by checkerboard titration method (reference value: 64 ug/ml); conditions: dose 32.0 µg/ml
[11] = molecular target: T1, Multidrug efflux pump subunit AcrB (Escherichia coli (strain K12)); conditions: Escherichia coli BW25113; dose 32.0 µg/ml
[12] = molecular target: T1, Multidrug efflux pump subunit AcrB (Escherichia coli (strain K12)); conditions: Escherichia coli BW25113; dose 8.0 µg/ml
[13] = molecular target: T1, Multidrug efflux pump subunit AcrB (Escherichia coli (strain K12)); experiment: Inhibition of AcrB in Escherichia coli BW25113 assessed as reduction in glucose-induced nile red efflux at 50 uM preincubated for 15 mins followed by nile red addition and incubated for 3 hrs in shaker in presence of CCCP by fluorimetric analysis; conditions: time 3.25 hrs
Procedure, shortened: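 Wild-type and AcrB-deleted cells were preloaded with Nile Red, with or without compound. Fluorescence was recorded, and efflux was triggered at 100 s with 0.2% glucose. Traces were compared with the deletion-strain level. Triplicate experiments used different cell batches.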

[14] = molecular target: T1, Multidrug efflux pump subunit AcrB (Escherichia coli (strain K12)); experiment: Inhibition of AcrB in multidrug-resistant Escherichia coli BW25113 assessed as potentiation of erythromycin-induced antibacterial activity by measuring erythromycin MIC at 8 ug/ml by checkerboard titration method (reference value: 64 ug/ml); conditions: dose 8.0 µg/ml
[15] = molecular target: T1, Multidrug efflux pump subunit AcrB (Escherichia coli (strain K12)); experiment: Inhibition of AcrB in multidrug-resistant Escherichia coli BW25113 assessed as potentiation of levofloxacin-induced antibacterial activity by measuring levofloxacin MIC at 32 ug/ml by checkerboard titration method (reference value: 0.06 ug/ml); conditions: dose 32.0 µg/ml
[16] = molecular target: T1, Multidrug efflux pump subunit AcrB (Escherichia coli (strain K12)); experiment: Inhibition of AcrB in multidrug-resistant Escherichia coli BW25113 assessed as potentiation of tetraphenylphosphonium-induced antibacterial activity by measuring tetraphenylphosphonium MIC at 32 ug/ml by checkerboard titration method (reference value: 1024 ug/ml); conditions: dose 32.0 µg/ml
[17] = molecular target: T1, Multidrug efflux pump subunit AcrB (Escherichia coli (strain K12)); experiment: Inhibition of AcrB in multidrug-resistant Escherichia coli BW25113 assessed as potentiation of erythromycin-induced antibacterial activity by measuring erythromycin MIC at 16 ug/ml by checkerboard titration method (reference value: 64 ug/ml); conditions: dose 16.0 µg/ml
[18] = test system: Cell membrane; experiment: Induction of outer membrane permeabilization in wild type Escherichia coli BW25113 assessed as increase in nitrocefin hydrolysis at 128 ug/ml in presence of CCCP by spectroscopic analysis; conditions: dose 128 µg/ml
Procedure, shortened: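 Intact E. coli were treated with 10 μM CCCP to block nitrocefin efflux, then given compound, nothing, or polymyxin B as permeabilizer control. Nitrocefin was added, and hydrolysis by periplasmic β-lactamase was followed as the rise in absorbance at 490 nm. Duplicate experiments were run on different days.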

[19] = molecular target: T1, Multidrug efflux pump subunit AcrB (Escherichia coli (strain K12)); experiment: Inhibition of AcrB in multidrug-resistant Escherichia coli BW25113 assessed as potentiation of levofloxacin-induced antibacterial activity by measuring levofloxacin MIC at 16 ug/ml by checkerboard titration method (reference value: 0.06 ug/ml); conditions: dose 16.0 µg/ml
[20] = molecular target: T1, Multidrug efflux pump subunit AcrB (Escherichia coli (strain K12)); experiment: Inhibition of AcrB in multidrug-resistant Escherichia coli BW25113 assessed as potentiation of tetraphenylphosphonium-induced antibacterial activity by measuring tetraphenylphosphonium MIC at 8 ug/ml by checkerboard titration method (reference value: 1024 ug/ml); conditions: dose 8.0 µg/ml
[21] = molecular target: T1, Multidrug efflux pump subunit AcrB (Escherichia coli (strain K12)); experiment: Inhibition of AcrB in multidrug-resistant Escherichia coli BW25113 assessed as potentiation of chloramphenicol-induced antibacterial activity by measuring chloramphenicol MIC at 16 ug/ml by checkerboard titration method (reference value: 8 ug/ml); conditions: dose 16.0 µg/ml
[22] = molecular target: T1, Multidrug efflux pump subunit AcrB (Escherichia coli (strain K12)); conditions: Escherichia coli BW25113; dose 16.0 µg/ml
[23] = molecular target: T1, Multidrug efflux pump subunit AcrB (Escherichia coli (strain K12)); conditions: Escherichia coli BW25113; dose 64.0 µg/ml

**Q.** Which MIC [1] does the source give for `c1ccc([P+](c2ccccc2)(c2ccccc2)c2ccccc2)cc1` [TETRAPHENYLPHOSPHONIUM] here?
**A.** 32 µg/mL

**Q.** Which MIC [2] does the source give for `CC1CN(C(=O)c2cc3c(OCc4ccc([N+](=O)[O-])cc4)cccc3c3c2CCC(C)(C)O3)CC(C)O1` (stereo unspecified) here?
**A.** > 512 µg/mL

**Q.** And the MIC [3]?
**A.** > 128 µg/mL

**Q.** With `CC1(C)CCc2c(-c3nnco3)cc3c(OCc4ccc(F)cc4)cccc3c2O1` as the compound, how does the MIC [2] read?
**A.** 64 µg/mL (≈ 158 µM)

**Q.** And the MIC [4]?
**A.** 8 µg/mL

**Q.** What about the MIC [5] of the same compound?
**A.** 512 µg/mL

**Q.** What about the Activity [6] of the same compound?
**A.** Not Active

**Q.** What about the MIC [7] of the same compound?
**A.** 0.06 µg/mL

**Q.** What about the MIC [8] of the same compound?
**A.** 8 µg/mL

**Q.** And the MIC [9]?
**A.** 16 µg/mL (≈ 39.6 µM)

**Q.** And the MIC [10]?
**A.** 32 µg/mL

**Q.** And the MIC [11]?
**A.** 16 µg/mL (≈ 39.6 µM)

**Q.** And the MIC [12]?
**A.** 16 µg/mL (≈ 39.6 µM)

**Q.** What about the inhibition [13] of the same compound?
**A.** Active

**Q.** And the MIC [14]?
**A.** 64 µg/mL

**Q.** And the MIC [15]?
**A.** 0.06 µg/mL

**Q.** And the MIC [16]?
**A.** 512 µg/mL

**Q.** What about the MIC [17] of the same compound?
**A.** 64 µg/mL

**Q.** And the Activity [18]?
**A.** Not Active

**Q.** What about the MIC [19] of the same compound?
**A.** 0.06 µg/mL

**Q.** And the MIC [20]?
**A.** 1020 µg/mL

**Q.** And the MIC [21]?
**A.** 8 µg/mL

**Q.** What about the MIC [22] of the same compound?
**A.** 16 µg/mL (≈ 39.6 µM)

**Q.** What about the MIC [3] of the same compound?
**A.** 64 µg/mL (≈ 158 µM)

**Q.** And the MIC [23]?
**A.** 16 µg/mL (≈ 39.6 µM)

**Q.** Which MIC [1] does the source give for `CO[C@H]1/C=C/O[C@@]2(C)Oc3c(C)c(O)c4c(O)c(c(/C=N/N5CCN(C)CC5)c(O)c4c3C2=O)NC(=O)/C(C)=C\C=C\[C@H](C)[C@H](O)[C@@H](C)[C@@H](O)[C@@H](C)[C@H](OC(C)=O)[C@@H]1C` [RIFAMPIN] here?
**A.** 16 µg/mL (≈ 19.4 µM)
